This note sets out measurements from ChEMBL document CHEMBL1833793 (Bioorg Med Chem Lett, 2011).

The term Ki denotes a measure of affinity in units of concentration, obtained from inhibition or displacement. The low end stands for tighter binding, the high end for weaker binding. What is called IC50 is the concentration at which inhibition is half-maximal.

The structures appear in SMILES notation.

In data set [1] the target is T1, Neuropeptide Y receptor type 5 (Homo sapiens, UniProt Q15761).
T1 sequence (Q15761 whole entry): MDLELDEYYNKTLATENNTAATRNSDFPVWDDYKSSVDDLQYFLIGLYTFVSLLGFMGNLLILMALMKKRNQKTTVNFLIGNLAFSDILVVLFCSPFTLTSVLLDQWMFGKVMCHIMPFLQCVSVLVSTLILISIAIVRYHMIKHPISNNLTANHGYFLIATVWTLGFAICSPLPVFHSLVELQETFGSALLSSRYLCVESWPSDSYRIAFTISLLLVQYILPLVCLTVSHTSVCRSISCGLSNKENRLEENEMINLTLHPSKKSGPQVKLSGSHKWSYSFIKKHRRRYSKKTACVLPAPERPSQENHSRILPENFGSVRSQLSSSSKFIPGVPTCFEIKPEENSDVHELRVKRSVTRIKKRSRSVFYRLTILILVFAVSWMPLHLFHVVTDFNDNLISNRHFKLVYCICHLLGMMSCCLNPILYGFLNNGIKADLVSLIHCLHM
The experiment in a line: Binding affinity to human NPY5 receptor.

For data set [2], the target named is T1, Neuropeptide Y receptor type 5. The data set can be described thus: Antagonist activity at human NPY5 receptor assessed as calcium mobilization by FLIPR assay. The data set is classed as functional. (In general: Calcium flux is commonly read through the fluorescence of an indicator in the cells.)
The target in data set [3] is T2, Neuropeptide Y receptor type 1 (Homo sapiens, UniProt P25929).
T2 sequence (P25929 whole entry): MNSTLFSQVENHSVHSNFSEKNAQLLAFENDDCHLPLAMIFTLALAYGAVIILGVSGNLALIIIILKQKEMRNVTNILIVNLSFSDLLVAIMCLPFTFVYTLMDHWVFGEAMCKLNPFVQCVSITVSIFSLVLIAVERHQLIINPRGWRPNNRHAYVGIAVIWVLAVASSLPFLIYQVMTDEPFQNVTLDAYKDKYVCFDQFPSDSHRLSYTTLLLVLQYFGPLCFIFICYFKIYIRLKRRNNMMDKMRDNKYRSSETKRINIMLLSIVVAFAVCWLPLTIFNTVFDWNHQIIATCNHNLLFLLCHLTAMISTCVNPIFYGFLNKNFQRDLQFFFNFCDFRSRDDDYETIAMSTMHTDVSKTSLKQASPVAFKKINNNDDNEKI
The experiment in a line: Binding affinity to NPY1 receptor.

Data set [4] has as its target T1, Neuropeptide Y receptor type 5. The data set can be described thus: Binding affinity to NPY5 receptor.
A short description of data set [5]: Plasma concentration in rat at 10 mg/kg, po after 4 hrs. The class given is ADME, organism-based. Further details: dose 10 mg/kg, route oral. Put shortly: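 Single oral dose of 10 mg/kg in rats, two animals. Plasma was sampled at 4 h and the two values averaged. LOQ 2 ng/mL.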
The test system of data set [6] is Liver microsomes. The experiment in a line: Intrinsic clearance in rat liver microsome. The data set is classed as ADME. A general note: Liver microsomes are a subcellular fraction often used to study metabolism.
Data set [7] can be described thus: Drug uptake in rat brain at 10 mg/kg, po after 4 hrs. As to conditions: read-out: Drug uptake. The data set is classed as ADME, organism-based. Set-up: dose 10 mg/kg, route oral. The procedure, abridged: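 Rat single oral dose of 10 mg/kg, two animals; plasma and brain homogenate levels measured at 4 h and averaged; quantification limit 2 ng/mL plasma, 2 ng/g brain.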

Data set [8] relates to Liver microsomes. The data set can be described thus: Intrinsic clearance in human liver microsome. The class given is ADME.
The target in data set [9] is T2, Neuropeptide Y receptor type 1. The experiment in a line: Antagonist activity at human NPY1 receptor assessed as calcium mobilization by FLIPR assay. The class given is functional.
The target in data set [10] is T3, Neuropeptide Y receptor type 2 (Homo sapiens, UniProt P49146).
T3 sequence (P49146 whole entry): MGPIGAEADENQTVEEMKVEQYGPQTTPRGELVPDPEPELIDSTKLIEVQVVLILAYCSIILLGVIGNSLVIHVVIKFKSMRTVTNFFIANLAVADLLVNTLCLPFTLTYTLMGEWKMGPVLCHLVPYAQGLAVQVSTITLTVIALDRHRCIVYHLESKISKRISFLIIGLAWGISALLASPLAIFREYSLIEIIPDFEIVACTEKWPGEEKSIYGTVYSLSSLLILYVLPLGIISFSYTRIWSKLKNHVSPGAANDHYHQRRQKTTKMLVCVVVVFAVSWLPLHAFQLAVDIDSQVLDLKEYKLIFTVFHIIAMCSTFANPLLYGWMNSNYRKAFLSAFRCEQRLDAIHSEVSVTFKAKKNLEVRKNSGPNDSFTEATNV
The data set can be described thus: Antagonist activity at human NPY2 receptor assessed as calcium mobilization by FLIPR assay. The data set is classed as functional.

Data set [11] concerns the target Neuropeptide Y receptor type 4 (Homo sapiens, UniProt P50391). The experiment in a line: Antagonist activity at human NPY4 receptor assessed as calcium mobilization by FLIPR assay. The class given is functional.
Another data set has as its system Rattus norvegicus. The data set can be described thus: Antistress activity against chronic mild stress Sprague-Dawley rat model assessed as increase sucrose consumption at 5 mg/kg, ip bid measured after 4 weeks. As to conditions: route intraperitoneal. The data set is classed as functional.

Chain of Neuropeptide Y receptor type 4 (P50391 whole entry): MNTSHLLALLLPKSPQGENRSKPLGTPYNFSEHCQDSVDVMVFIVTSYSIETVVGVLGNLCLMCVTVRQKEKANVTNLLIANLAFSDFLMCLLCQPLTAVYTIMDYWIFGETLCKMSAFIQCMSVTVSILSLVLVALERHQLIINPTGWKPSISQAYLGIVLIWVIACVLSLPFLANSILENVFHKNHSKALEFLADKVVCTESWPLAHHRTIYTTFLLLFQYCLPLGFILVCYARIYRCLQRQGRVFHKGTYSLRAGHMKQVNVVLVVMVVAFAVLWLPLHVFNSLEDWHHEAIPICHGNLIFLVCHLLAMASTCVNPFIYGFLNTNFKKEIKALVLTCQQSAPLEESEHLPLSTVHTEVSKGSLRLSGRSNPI

The molecule `O=S(=O)(NC[C@H]1CC[C@H](Nc2nc3c(s2)CCSc2ccccc2-3)CC1)c1cccc2ccccc12` displayed a Ki in data set [1] of 13.9 nM. Also, the IC50 in [2] worked out at 43.6 nM.
For `CCS(=O)(=O)NCCCCCNc1nc2c(s1)CCCc1ccc(F)cc1-2`, in that order: 0.9 nM and 1.3 nM.
For `COc1ccccc1CNCCCCCCNCCSSCCNCCCCCCNCc1ccccc1OC` [BENEXTRAMINE], the Ki in [3] stood at 1800 nM; in data set [4], 5000 nM.
`CS(=O)(=O)NCCCCCNc1nc2c(s1)CCSc1ccc(F)cc1-2`: the figures for the concentration at 4 h in [5] and in [7] were 61 ng/mL and 140 ng/g, respectively. Further, the CL with Liver microsomes [6] amounted to 89 mL/min; in the data set with Liver microsomes [8], 6.8 L/min. In data set [1], this molecule gave a Ki of 1.7 nM.
As for `COc1ccc(C)cc1S(=O)(=O)NC[C@H]1CC[C@H](Nc2nc3c(s2)CCSc2ccccc2-3)CC1`, the affinity in data set [1] corresponds to a Ki of 4.9 nM. Besides, the IC50 in data set [2] was 34.6 nM; in [9], over 1000 nM; in [10] it was over 1000 nM; in data set [11], over 1000 nM.
Consider `Cn1cnc(S(=O)(=O)NC[C@H]2CC[C@H](Nc3nc4c(s3)CCSc3ccccc3-4)CC2)c1`, for which the affinity in data set [1] corresponds to a Ki of 21.5 nM. Besides, the IC50 in [2] turned out to be 10.4 nM.
Turning to `O=S(=O)(CC(F)(F)F)NCCCCCNc1nc2c(s1)CCCc1ccc(F)cc1-2`, in data set [1], the Ki came out at 7.5 nM. Besides, the IC50 in [2] came to 9.9 nM.
On to `CCS(=O)(=O)NCCCCCNc1nc2c(s1)CCSc1ccccc1-2`, for which the concentration at 4 h in data set [5] amounted to 14 ng/mL. Besides, in [1], the Ki was found to be 0.8 nM. Also, in data set [2], the IC50 worked out at 0.6 nM.
Regarding `CS(=O)(=O)NC[C@H]1CC[C@H](Nc2nc3c(s2)CCCc2ccc(F)cc2-3)CC1`, in data set [1], the affinity corresponds to a Ki of 1.1 nM.
Turning to `O=S(=O)(CC(F)(F)F)NCCCCNc1nc2c(s1)CCCc1ccc(F)cc1-2`, in data set [1], the affinity, expressed as Ki, was 3.4 nM. In [2], the 50% inhibitory concentration (IC50) was 1.9 nM.
`CC(C)S(=O)(=O)NCCCCCNc1nc2c(s1)CCCc1ccc(F)cc1-2` showed a Ki in [1] of 46 nM. The IC50 in data set [2] was found to be 98.7 nM.
For `CS(=O)(=O)NCCCCCNc1nc2c(s1)CCSc1ccccc1-2`, in that order: 8.8 nM and 5 nM.
The molecule `CC(C)S(=O)(=O)NCCOCCNc1nc2c(s1)CCCc1ccc(F)cc1-2` yielded a Ki in [1] of 2.4 nM. In other words, the single-digit nanomolar range.
Take `COc1ccc2c(c1)OCCc1sc(NC[C@H]3CC[C@H](NS(C)(=O)=O)CC3)nc1-2`: in data set [1], the Ki was determined as 6.7 nM.
For the molecule `O=S(=O)(NC[C@H]1CC[C@H](Nc2nc3c(s2)CCSc2ccccc2-3)CC1)c1cccs1`, the concentration at 4 h was 8 ng/mL in [5] and 10 ng/g in data set [7]. The CL came to 120 mL/min in the data set with Liver microsomes [6] and 6.9 L/min in the data set with Liver microsomes [8]. In data set [1], this molecule came in with a Ki of 1.9 nM. For the same molecule, the IC50 in [2] was 3.8 nM; in data set [9], over 1000 nM; in data set [10], over 1000 nM; in data set [11] it was over 1000 nM.
In data set [1], `CCS(=O)(=O)NC[C@H]1CC[C@H](Nc2nc3c(s2)CCSc2ccccc2-3)CC1` showed a Ki of 2.8 nM. Further, the IC50 was 30.8 nM in [2], over 1000 nM in [9], over 1000 nM in data set [10] and over 1000 nM in data set [11].
Turning to `CS(=O)(=O)NCCCCCNc1nc2c(s1)CCCc1ccc(F)cc1-2`, the IC50 in data set [2] turned out to be 0.9 nM.
For `CS(=O)(=O)N[C@H]1CC[C@H](Nc2nc3c(s2)CCCc2ccc(F)cc2-3)CC1`, the affinity in data set [1] corresponds to a Ki of 27 nM. Besides, the IC50 in data set [2] amounted to 8.8 nM.
In the case of `COc1cccc2c1OCCc1sc(N[C@H]3CC[C@H](CNS(C)(=O)=O)CC3)nc1-2`, the Ki in data set [1] was found to be 1.1 nM.
`CS(=O)(=O)NC[C@H]1CC[C@H](Nc2nc3c(s2)CCOc2ccccc2-3)CC1`: affinity in [1] was put at a Ki of 16.1 nM. In [2], the IC50 turned out to be 3.9 nM.
With `CN(C)CCC[C@@]1(c2ccc(F)cc2)OCc2cc(C#N)ccc21` [ESCITALOPRAM], the Activity with Rattus norvegicus is reported as over 10%.
